M18AAP inhibitor – blocks P. falciparum M18 aspartyl aminopeptidase; recombinant PfM18AAP, H-Glu-NHMec fluorogenic cleavage; inhibition, % at 7.35 µM; hit rate 1.2% among 290,000; AID 1822;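 active = inhibition above the campaign mean inhibition over all tested compounds plus 3 SD, cut at about 28% in these data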;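 note: 0% = plate median of test compound wells and 100% = 2 mM ZnCl2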
sPLA2-III inh – Blocks human group III sPLA2 activity; QFRET BODIPY PC-A2 liposome hydrolysis, fluorescence; inhibition, % at 12.2 µM; hit rate 0.56% among 370,000;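 active = inhibition above mean plus 3 SD of compounds lying within the high and low control bounds, cut at about 19% in these data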;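 note: 0% = median of test compound wells and 100% = no enzyme DMSO wells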
m5-HT2A agonist – activates the mouse 5-HT2A serotonin receptor; P35363; CHO-K1 mHTR2A beta-arrestin complementation, luminescence; percent of 30 µM serotonin response; activation, % at 7.6 µM; hit rate 0.66% among 360,000; AID 624169;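 active = activation above a run cutoff, the mean activation of all tested compounds plus 3 SD, cut at about 14% in these data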;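 note: 0% = plate median of compound wells and 100% = 30 µM serotonin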
Target sequence (P35363 whole entry, looked up): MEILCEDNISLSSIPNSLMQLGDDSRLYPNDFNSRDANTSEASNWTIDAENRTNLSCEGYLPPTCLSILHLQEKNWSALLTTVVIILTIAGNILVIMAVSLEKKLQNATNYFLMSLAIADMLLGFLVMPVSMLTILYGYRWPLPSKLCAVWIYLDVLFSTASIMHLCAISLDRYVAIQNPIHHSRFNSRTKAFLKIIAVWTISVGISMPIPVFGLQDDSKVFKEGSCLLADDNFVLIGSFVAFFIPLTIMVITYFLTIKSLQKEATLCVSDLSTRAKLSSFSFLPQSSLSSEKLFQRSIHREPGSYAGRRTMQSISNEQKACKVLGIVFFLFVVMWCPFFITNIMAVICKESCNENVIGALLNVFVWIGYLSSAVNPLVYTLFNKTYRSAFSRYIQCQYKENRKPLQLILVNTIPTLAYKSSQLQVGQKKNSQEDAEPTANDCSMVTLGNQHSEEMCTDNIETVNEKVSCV
Lipid droplet – modulators of hepatic lipid droplet formation; hit rate 0.4% among 240,000; AML12 mouse hepatocytes, oleate lipid droplets, BODIPY imaging; AID 1656; inhibition, % at 6.5 µM;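 active = lipid droplet intensity inhibited by at least 50%, with more than 500 cells counted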
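Assay system: AML12 mouse liver cells | Compound: 6.5 µM single-point dosing | Schedule: Overnight exposure | Technique: Fluorescence imaging, 20x objective, two fields per well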
Arrestin-AP2 inh – human beta-arrestin and AP2 interaction inhibition; FITC-arrestin peptide / GST-AP2 beads, flow cytometry; AP2 beta2 appendage carries R879A mutation; inhibition, % at 10 µM; hit rate 0.31% among 340,000; AID 504490;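 active = inhibition above a set limit, near 3 SD of compounds lacking own fluorescence, cut at about 54% in these data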;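 note: plate controls were DMSO wells for no effect and 5 µM unlabelled arrestin peptide for full effect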
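System: GST-tagged AP2 beta2-adaptin appendage (R879A) on 4 µm glutathione beads / Reagent: FITC-arrestin peptide, 50 nM / Detection: HyperCyt-sampled flow cytometry, FL1 channel, ex 488/em 535 nm / Timing: 12 min plus 1 h, RT / Buffer or medium: PBS plus Tween 20 (0.05%) and BSA (0.1%)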
CendR NRP1 mod – alters CendR peptide binding to human NRP-1. FAM-RPARPAR peptide binding to NRP-1, fluorescence polarization. inhibition, % at 25 µM. hit rate 0.85% among 360,000. AID 602438;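 active = inhibition or corrected inhibition above about 18%, plus a signal ratio from 0.5 to 1.5, limit read from the data, passing the limit was not always enough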
hGIII sPLA2 conf – human GIII-sPLA2 inhibition, confirmation. shares compounds with sPLA2-III inh. inhibition, % at 12.2 µM. hit rate 34% among 2,000. AID 743280. recombinant hGIII-sPLA2, BODIPY PC-A2 QFRET fluorescence;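 active = mean inhibition across triplicates above the hit cutoff set in the earlier primary screen, cut at about 19% in these data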;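 note: 0% = enzyme with DMSO and 100% = DMSO wells lacking enzyme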
535nm interf – optically interferes with 535nm fluorescence in sPLA2 counter-screen. BODIPY FL product fluorescence interference, QFRET. hit rate 8.5% among 2,000. inhibition, % at 12.2 µM. shares compounds with sPLA2-III inh;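 active = average inhibition above the solvent-only control mean plus 3 SD, cut at about 6% in these data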;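 note: 0% = DMSO with substrate plus product and 100% = DMSO with substrate alone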
* marks the source's active call; other numbers are inactive results. Hits are enriched below; roughly 3.3% of the tested compounds scored in any of these assays.

What do the screens show for `COc1cc(C(=O)Nc2ccncc2)cc(OC)c1OC`?
M18AAP inhibitor: 6; sPLA2-III inh: 21*; m5-HT2A agonist: 1; Arrestin-AP2 inh: 6; CendR NRP1 mod: 19; hGIII sPLA2 conf: -3; 535nm interf: -8

What do the screens show for `COC(=O)C[C@H]1CC[C@@H]2[C@H](COc3ccc(NC(=O)C(C)C)cc3C(=O)N2C)O1`?
sPLA2-III inh: 19*; hGIII sPLA2 conf: 0; 535nm interf: -6

Results for COc1cccc(NC(=S)NNC(=O)c2ccccc2OC(F)F)c1 ?
M18AAP inhibitor: 4; sPLA2-III inh: 25*; m5-HT2A agonist: -6; Arrestin-AP2 inh: 8; CendR NRP1 mod: -3; hGIII sPLA2 conf: 31*; 535nm interf: 6

Results for C#CCNC(=O)C[C@H]1C[C@@]2(C(=O)OC)C(=C[C@H](C(C)(C)C)O[C@@H]2C)N(CCC2=CCCCC2)C1=O ?
sPLA2-III inh: 7

Results for N#CC1(NC(=O)CSc2nc3ccccc3o2)CCCCC1 ?
sPLA2-III inh: 10; m5-HT2A agonist: -2; Arrestin-AP2 inh: 7; CendR NRP1 mod: 0

Results for CCc1ccc(NC(=O)C(C)Nc2ccc(S(=O)(=O)NC(C)=O)cc2)cc1 (configuration not stated) ?
M18AAP inhibitor: -10; sPLA2-III inh: -2; m5-HT2A agonist: 2; Arrestin-AP2 inh: -11; CendR NRP1 mod: 7

What do the screens show for `Cc1ccc(C(=O)NC(C)c2ccc(F)cc2)cc1` (configuration not stated)?
M18AAP inhibitor: 0; sPLA2-III inh: 1; m5-HT2A agonist: -4; Lipid droplet: 1; Arrestin-AP2 inh: 6; CendR NRP1 mod: 5

How did Cc1ccc(C(=O)NC(=S)Nc2c(C)ccc3nsnc23)cc1 do in these assays?
M18AAP inhibitor: 6; sPLA2-III inh: 23*; m5-HT2A agonist: 1; Lipid droplet: -1; Arrestin-AP2 inh: 12; CendR NRP1 mod: 4; hGIII sPLA2 conf: 13; 535nm interf: -7

Results for NC(=O)c1sc2nc3c(c(-c4ccco4)c2c1N)CCCC3 ?
M18AAP inhibitor: 14; sPLA2-III inh: 20*; m5-HT2A agonist: 3; Lipid droplet: -1; Arrestin-AP2 inh: 15; CendR NRP1 mod: -21; hGIII sPLA2 conf: -1; 535nm interf: -11

Results for CC1(C(=O)NC(=S)NNC(=O)c2ccncc2)CCCCC1 ?
M18AAP inhibitor: -3; sPLA2-III inh: 26*; m5-HT2A agonist: -3; Lipid droplet: -2; Arrestin-AP2 inh: -3; CendR NRP1 mod: -18; hGIII sPLA2 conf: 20*; 535nm interf: -11

How did COc1cc(/C=N/N=C(\N)c2nonc2N)ccc1O do in these assays?
M18AAP inhibitor: 11; sPLA2-III inh: 25*; m5-HT2A agonist: -4; Lipid droplet: -4; Arrestin-AP2 inh: -11; CendR NRP1 mod: -4; hGIII sPLA2 conf: 1; 535nm interf: -7

How did COc1cc(OC)cc(-c2c(-c3cccs3)c3cc(-c4cccc5[nH]ccc45)ccc3n2C)c1 do in these assays?
sPLA2-III inh: 29*; m5-HT2A agonist: 0; Arrestin-AP2 inh: 39; CendR NRP1 mod: -3; hGIII sPLA2 conf: 16; 535nm interf: 9.8*

What do the screens show for `O=S1(=O)CCC(NC(=S)SCCOc2ccccc2)C1` (configuration not stated)?
M18AAP inhibitor: 2; sPLA2-III inh: -1; m5-HT2A agonist: 10; Lipid droplet: -13; Arrestin-AP2 inh: -32; CendR NRP1 mod: -2

Results for O=C(Nc1ccc([N+](=O)[O-])cc1)c1cn(-c2ccccc2)nc1-c1cc2ccccc2o1 ?
M18AAP inhibitor: -3; sPLA2-III inh: 20*; m5-HT2A agonist: 1; Lipid droplet: -18; Arrestin-AP2 inh: -4; CendR NRP1 mod: -1; hGIII sPLA2 conf: -3; 535nm interf: -8

What do the screens show for `Nc1nc2c(ncn2[C@@H]2O[C@H](C(=O)N[C@@H](Cc3ccccc3)C(=O)NCC3CCCCC3)[C@@H](O)[C@H]2O)c(=O)[nH]1`?
sPLA2-III inh: 0

What do the screens show for `CCCCC[n+]1cccc2c3ccccc3ccc21`?
M18AAP inhibitor: -14; sPLA2-III inh: 2; m5-HT2A agonist: 0; Lipid droplet: -6; Arrestin-AP2 inh: 5; CendR NRP1 mod: 11

What do the screens show for `Cc1c(Cl)cccc1NC(=O)Nc1ccccc1C(N)=O`?
M18AAP inhibitor: 2; sPLA2-III inh: 12; m5-HT2A agonist: 2; Lipid droplet: 11; Arrestin-AP2 inh: -1; CendR NRP1 mod: 1

Results for CCc1nc2ccc(C(=O)N(CC)CCN(C)C)cn2c1N(C)C(=O)c1cccc(OC)c1 ?
sPLA2-III inh: 6; m5-HT2A agonist: 3; CendR NRP1 mod: 0

Results for Cc1cccc(N(Cc2ccccc2)C(=O)c2cc(S(=O)(=O)N3CCOCC3)ccc2Cl)c1 ?
sPLA2-III inh: -5; m5-HT2A agonist: 5; Arrestin-AP2 inh: 4; CendR NRP1 mod: 4

Results for O=C(Nc1ccccc1NC(=O)c1ccccc1Cl)c1ccccc1Cl ?
M18AAP inhibitor: 1; sPLA2-III inh: 10; m5-HT2A agonist: 4; Lipid droplet: -16; Arrestin-AP2 inh: 36; CendR NRP1 mod: 12

What do the screens show for `N=C1C(c2nc3ccccc3[nH]2)=C(O)CN1c1ccccc1`?
M18AAP inhibitor: -8; sPLA2-III inh: 22*; m5-HT2A agonist: -7; Lipid droplet: 3; Arrestin-AP2 inh: -3; CendR NRP1 mod: 0; hGIII sPLA2 conf: 14; 535nm interf: -5

What do the screens show for `NC(c1csc(Nc2ccc(C(=O)NCCCO)cn2)n1)C1CCCCC1` (configuration not stated)?
sPLA2-III inh: 23*; m5-HT2A agonist: 3; CendR NRP1 mod: 6; hGIII sPLA2 conf: 7; 535nm interf: -19

How did NNc1nc(-c2ccccc2)c2cc(Cl)ccc2n1 do in these assays?
M18AAP inhibitor: 19; sPLA2-III inh: 19*; m5-HT2A agonist: -5; Lipid droplet: 1; Arrestin-AP2 inh: 5; CendR NRP1 mod: 2; hGIII sPLA2 conf: 26*; 535nm interf: 4

Results for OC[C@@H]1CN(Cc2ccncc2)C[C@H](n2cnc3c(NC4CCCC4)ncnc32)O1 ?
sPLA2-III inh: 21*; m5-HT2A agonist: 9; CendR NRP1 mod: 5; hGIII sPLA2 conf: 0; 535nm interf: -10

What do the screens show for `CC(CNCCCn1cnc2c(OCc3ccccc3)ncnc21)c1ccccc1` (configuration not stated)?
sPLA2-III inh: -14; m5-HT2A agonist: -6; Arrestin-AP2 inh: -7; CendR NRP1 mod: 14
